Measured values pooled from the literature.
Protocols differ between the studies behind these lines.
Target: Serine/threonine-protein kinase Nek2 (NEK2, Homo sapiens, UniProt P51955)

Nc1cnc(N2CCc3cc(S(=O)(=O)Nc4c(F)cc(Cl)cc4F)cc(N4CCCC4=O)c32)nc1
remaining binding (cell-free assay, competition with immobilised ligand; 1 µM): 89%

CN1CC(Oc2cnc(C#N)cc2-c2ccn3nc(NC(=O)C4CC4)cc3c2)C1
inhibition (enzyme activity, inhibitor; 1 µM): 5%

COc1cc(Nc2cnc(C#N)c(O[C@H](C)CN(C)C)n2)ncc1-c1cnn(C)c1
remaining activity (enzyme activity, inhibitor, radiometric; 1 µM): 58%

Cc1ccc(NC(=O)c2ccc(C)c(C(F)(F)F)c2)cc1C#Cc1nn(C2CCC(O)CC2)c2ncnc(N)c12 (stereo not drawn)
remaining signal (cell-free assay; 10 µM): 117%

CC(C)CC(=O)N1CCc2nc(-c3ccc(Br)cc3)nc(N(C)Cc3ccccc3)c2C1
remaining binding (cell-free assay, competition with immobilised ligand; 0.1 µM): 100%

CN(c1ncccc1CNc1nc(Nc2ccc3c(c2)CC(=O)N3)ncc1C(F)(F)F)S(C)(=O)=O
inhibition (enzyme activity, inhibitor; 1 µM): 4.1%

CC(C)(C)C(=O)c1sc(NC2CCCCC2)nc1N
remaining activity (enzyme activity, inhibitor; 10 µM): 93%

Cn1c2c(Cl)c(Cl)ccc2c2cn[nH]c(=O)c21
ΔTm (thermal stability, DSF; 10 µM): -0.6 °C

O=C(Nc1cnn(-c2csc(C(=O)NC3COC3)c2)c1)Nc1c(F)cccc1Cl
remaining activity (enzyme activity, inhibitor; 5 µM): 96.2%

CNc1cccc2cc(C(=O)Nc3ccc(C(=O)O)cc3)c(=O)[nH]c12
inhibition (enzyme activity, inhibitor; 10 µM): 3.2%

Cc1ccc(NC(=O)c2ccc(CN3CCN(C)CC3)cc2)cc1Nc1nc(-c2cccnc2)cs1
remaining signal (cell-free assay; 0.5 µM): 96.7%

FC(F)(F)c1ccc2c(c1)nc(-c1cccnc1)n2C1CC1
remaining binding (cell-free assay, competition with immobilised ligand; 1 µM): 100%

CC(C)(C)c1nc(-c2cccc(NS(=O)(=O)c3c(F)cccc3F)c2F)c(-c2ccnc(N)n2)s1
remaining activity (enzyme activity, inhibitor, radiometric; 1 µM): 83%

Cc1ccc(C(=O)NCc2ccsc2)cc1C#Cc1cn(C(C)C)c2ncnc(N)c12
activity vs control (enzyme activity, inhibitor; 1 µM): 111%

CC(=O)Nc1c(C(C)=O)c(=O)n(C)c2nc(-c3ccc(Cl)cc3Cl)c(-c3ccc(Cl)cc3)cc12
remaining binding (cell-free assay, competition with immobilised ligand; 1 µM): 100%

COc1cc2ncnc(Nc3ccc(Oc4ccccc4)c(C)c3C)c2cc1OC
inhibition (enzyme activity, inhibitor; 1 µM): 1%

Cc1ccc(C(=O)Nc2ccc(CN3CCN(C)CC3)c(C(F)(F)F)c2)cc1C#Cc1cnc2cccnn12
remaining activity (enzyme activity, inhibitor; 23.5 nM): 92%

CNCc1ccc(-c2cc(-c3nc(-c4ccc(S(=O)(=O)C(C)C)cc4)cnc3N)on2)cc1
inhibition (enzyme activity, inhibitor; 0.4 µM): 0%

CCN1CCC2(CC1)NC(=O)c1c(c3ccc(Cl)c(Cl)c3n1C)C2C#N (racemic)
ΔTm (thermal stability, DSF; 10 µM): 0 °C

COc1cc(Cl)c(C(=O)N[C@@H](CN[C@H]2CC[C@@H](N)CC2)Cc2ccc(C#N)cc2)cc1-c1ccc(CN[C@H](C)c2ccc(C)cc2)o1
remaining activity (enzyme activity, inhibitor; 1 µM): 114%

CC(C)c1ccc(NC(=O)c2cccs2)c(-c2nc3ccccc3[nH]c2=O)c1
activity vs control (enzyme activity, inhibitor; 1 µM): 93%

CC1(C)NC(=O)c2[nH]c3c(Cl)c(Cl)ccc3c2C1C#N (stereo not drawn)
ΔTm (thermal stability, DSF; 10 µM): -0.8 °C

Clc1ccc(Nc2nnc(Cc3ccncc3)c3ccccc23)cc1
remaining signal (cell-free assay; 0.5 µM): 101%

Cn1c2c(Cl)c(Cl)ccc2c2cc(N)[nH]c(=O)c21
ΔTm (thermal stability, DSF; 10 µM): 1.8 °C

Cc1cc(NC(=O)c2cccc3cc(-c4cccc5[nH]nc(N)c45)ccc23)ccc1F
activity vs control (enzyme activity, inhibitor; 0.1 µM): 99%

Cc1cnc(NC2CCOCC2)nc1-n1cnc(C(=O)NC(CN)c2cc(F)cc(Cl)c2)c1 (stereo not drawn)
remaining activity (enzyme activity, inhibitor, radiometric; 1 µM): 36%

CN(C)C1CCN(CC#Cc2nn(C3CCCC3)c3nc(NCc4ccccc4)ncc23)C1 (stereo not drawn)
inhibition (enzyme activity, inhibitor, FRET; 1 µM): 4%

Cc1ccc(Nc2nccc(N(C)c3ccc4c(C)n(C)nc4c3)n2)cc1S(N)(=O)=O
inhibition (enzyme activity, inhibitor; 10 µM): 91%

O=C1Nc2ccc(Cl)cc2C1=Cc1cc(Cl)c(O)c(Cl)c1
remaining signal (cell-free assay; 0.5 µM): 86%

CN(c1ccnc(CNc2nc(Nc3ccc4c(c3)CC(=O)N4)ncc2C(F)(F)F)n1)S(C)(=O)=O
remaining binding (cell-free assay, competition with immobilised ligand; 1 µM): 83%

FC(F)c1nc2ccccc2n1-c1nc(N2CCOCC2)nc(N2CCOCC2)n1
remaining activity (enzyme activity, inhibitor; 10 µM): 106%

CNC(=O)c1ccc(Nc2ncc(C(F)(F)F)c(NCc3nccnc3N(C)S(C)(=O)=O)n2)cc1
remaining binding (cell-free assay, competition with immobilised ligand; 0.1 µM): 75%

Cn1c2c(c3ccc(Cl)c(Cl)c31)C(C#N)C(C)(C)NC2=O (stereo not drawn)
ΔTm (thermal stability, DSF; 10 µM): -0.9 °C

FC(F)(F)Oc1cccc(-c2cnc3ccc(-c4ccncc4)nn23)c1
activity vs control (enzyme activity, inhibitor, radiometric; 5 µM): 88%

CN(C)CC#Cc1ccc(OCCCc2sc(N3CCc4cccc(C(=O)Nc5nc6ccccc6s5)c4C3)nc2C(=O)O)c(F)c1
remaining binding (cell-free assay, competition with immobilised ligand; 1 µM): 92%

CNC(=O)c1cc(Oc2ccc(NC(=O)Nc3ccc(Cl)c(C(F)(F)F)c3)cc2)ccn1
inhibition (enzyme activity, inhibitor; 0.3 µM): -1%

O=C(NS(=O)(=O)c1ccc(NCC2CCOCC2)c([N+](=O)[O-])c1)c1ccc(N2CCN(Cc3ccc(C(F)(F)F)cc3-c3ccc(Cl)cc3)CC2)cc1Oc1cnc2[nH]ccc2c1
remaining binding (cell-free assay, competition with immobilised ligand; 1 µM): 100%

CCN(CC)CCNC(=O)c1c(C)[nH]c(/C=C2\C(=O)Nc3ccc(F)cc32)c1C
inhibition (enzyme activity, inhibitor; 10 µM): 28%

Cn1c(=O)n(-c2ccc(C(C)(C)C#N)cc2)c2c3cc(-c4cnc5ccccc5c4)ccc3ncc21
remaining activity (enzyme activity, inhibitor; 10 µM): 145%
